Measured values: the EternaBench riboswitch data

Test system: MS2 coat protein
Experiment: apparent Kd, MS2 coat protein; higher = weaker binding; RNA-MaP array; FMN 200 µM where present
Outline: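 The apparent Kd is reported as the median of filtered per-cluster binding-curve fits. To get these curves, designs transcribed by stalled E. coli RNA polymerase on Illumina sequencing-chip clusters were titrated with SNAP-549-labelled MS2 coat protein from 0.7 or 1.5 nM, doubling to 3 µM. Titrations were run without and then with constant ligand in 100 mM Tris-HCl pH 7.5, 80 mM KCl, 4 mM MgCl2, BSA, DTT, yeast tRNA and Tween-20, and green signal was normalised to red-channel RNA signal and control-cluster median Fmax.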

[1] = designed as: OFF switch for flavin mononucleotide, no ligand
[2] = ligand present: flavin mononucleotide, designed as: OFF switch for flavin mononucleotide
[3] = designed as: ON switch for flavin mononucleotide, no ligand
[4] = ligand present: flavin mononucleotide, designed as: ON switch for flavin mononucleotide

Sequence | apparent Kd [1] [nM] | apparent Kd [2] [nM] | apparent Kd [3] [nM] | apparent Kd [4] [nM]
GGUCAGGGUGUGAGGAUAUUUACCUAUCACAGUGUGAAGAAGGCACAUGAGGAUCACCCAUGUUAACUGCGGGC | 51.7 | 76.7 |  | 
CGACGUUGGGAGAAGGAGUAAAAUACAUGAGGAUCACCCAUGUCAGGUGCUAGGAUAUCCUCGCGUGGCAGGGUCGGCCCGUGU |  |  | 97.2 | 32.7
AUUAUUAUAUUAUACAUGAGGAUCACCCAUGUUAUAAGUCAUGAGGAUAUGGUAUUGUAGUUAUUCCAGAAGGCAUUUAACUUA |  |  | 11.4 | 7.05
AGCUACGUUUCGUAGCAGCUAGGUGAGGAUAUUCAAUUUUUCACAUGAGGAUCACCCAUGUAUGUGAAGAAGGCGCCUAGAAAU |  |  | 11.1 | 4.98
GGAUUGGACAGAGGAUAUACGUGCUAGAGAUACUAGCAAAAUUUCCUCACAUGAGGAUCACCCAUGUAGAAGGCUGUCCUAUCG | 15.6 | 378 |  | 
GGAUCGUAUGUCAGGAUAUACCACUGGAUACAGUGGUAGAAGGGACAUGAGGAUCACCCAUGUGUUAUCGAUCC | 58.9 | 124 |  | 
UUACUAUUGGAGAAGGCUCGAUAAUAUAUAAAGGGAGGAUAUCCAACAUGAGGAUCACCCAUGUUUCACCCAUAUGAGGAUCAC | 14.8 | 15.7 |  | 
CGUUCUAGAGGAUAUACAGCUUAUGUACGGCGAUCUGGACAACAUGAGGAUCACCCAUGUAGAAGGCUAAGCAC | 36.4 | 69 |  | 
AUAUCGUUAUCAGGAUAUGGACAGGCCUGUCCGUAUUGAGACAGUAACAUGAGGAUCACCCAUGUCCAGAAGGGAUCGAUGUAU | 54.2 | 48.6 |  | 
AAUUAUUAUUGAGGAUAUCGUAUUGAAACAAUACGAGAAGGCGGAAUAAACAUGAGGAUCACCCAUGUGAGCCUGAUGCUUGUG | 17 | 18.7 |  | 
GGACCAUAUCAGGAUAUGACUAGCUUCGGCUAGUCAGAAGGGAUGACAUGAGGAUCACCCAUGUGAUCAGGUCC | 42.1 | 50.5 |  | 
CCUUGAUAAUAUCUUCACAUGAGGAUCACCCAUGUCGCUCGACAGGAUAUAUUUGAUUUGUUUAAGUAGAAGGGUCGCAGAUUC |  |  | 123 | 111
CCGUGAAGGACAGGAUAUGGACAUGAGGAUCACCCAUGUACAUGGGAAUAUAUACUGAAUUUAUACUAGAAGGGUUACAUAAAU | 21.8 | 19.4 |  | 
GAGUAGUUAAAAGGAUAUUGAUUAUUGUAGGAUCAAGAAGGUUUUAACAUGAGGAUCACCCAUGUAGGACUAUAAAUGUGAAAA |  |  | 17.5 | 15
AUUUUAAAGGGAGGAUAUACAUGAGGAUCACCCAUGUAAACGUGAGGAUCACCCAUGUAAACAAUGUAGAAGGCCUAUAUCUAU | 86 | 74.1 |  | 
GAUUUACAUGAGGAUCACCCAUGUGAGGAUAUGGAAUGGCUCAUUGUCUGAUUUCCUUCUAGAAGGCACAUCUG | 54.2 | 54.9 |  | 
GUAUCUUACCGAGGAUAUUUACGAUUAGUGUAGACAUGAGGAUCACCCAUGUGGCGUUAGUCACGGGAGAAGGCGGUUUGAUAC |  |  | 92.2 | 20.5
GUCCUACAUGAGGAUCACCCAUGUGAGGAUAUGUGGUUAGCUGCUAGGUAGUUAGUAUGCAGAAGGUACGUGAA | 14.8 | 15.5 |  | 
AGCUAGUCAGGAUAUACAUGAGGAUCACCCAUGUAAACUUUUAGUUUAAUUUGAAUGUGUAGAAGGGACAUAAA | 21.7 | 24.1 |  | 
UUCGCUAAGGUGUAGCGAGGCUCGCAAGAAGGGUGAUGCACAUGAGGAUCACCCAUGUAAGCCUUACAGGAUAUUGCUUGCCGA |  |  | 509 | 40.7
AAUAUGAGCUGGUUUAAACUCAAAACAUGAGGAUCACCCAUGUAGGAUAUCAGCACGAUAAGUGCUGAGAAGGACAUCCAGCUC | 14.2 | 16.5 |  | 
ACUAGAUGAGGAUAUGCACAUUUUAGUGUUCCUCUAGAUUAACAUGAGGAUCACCCAUGUAGAAGGCGUCAUUU | 77 | 91.5 |  | 
CAGUACUGAGGAUAUACAUGAGGAUCACCCAUGUGUUCCAGCUUGGAAACUAGCAAAAGUAGAAGGCAGUACUG | 14.8 | 158 |  | 
GAAAAGCGAGGAUAUACAUGAGGAUCACCCAUGUGUUGGGUGCGUUGGCUAGUCGUCUGUAGAAGGCGCACAAA | 904 | 466 |  | 
GCUGUCGCAUGAGGAUAUGGACUGCUUUGCAGUCCAGAAGGCAUGUCAAUAGACAUGAGGAUCACCCAUGUAGUUAAGACAGCA |  |  | 704 | 42.4
AUUAUAUAGACAGGAUAUUGAUUAUUAUUUUAACAUGAGGAUCACCCAUGUAACCUUAUGUGUAGCAAGAAGGGUCAUUUAUUA | 84.3 | 185 |  | 
GCUGCCGAUGCAGGAUAUCAGCACGUGUAGUGCUGAGAAGGGCACAUGAGGAUCACCCAUGUGAUCAAUUAAUAUCCGUGCAGC | 5.89 | 7.78 |  | 
GCAUGCGUUCGAGGAUAUCGGUGAGCAACGGAACGAGAAGGCGAUCGAAUGUCACAUAUUAUGUACAUGAGGAUCACCCAUGUA |  |  | 104 | 43.4

Sequence | apparent Kd [1] [nM] | apparent Kd [2] [nM] | apparent Kd [3] [nM] | apparent Kd [4] [nM]
AUCAGCUCGUGAGGAUAUACGUCACUGCGUCAGCAGUGUGGUAAGAUCACAUGAGGAUCACCCAUGUAGAAGGGACGAGCUGAU | 15.6 | 45.9 |  | 
CUGGGCCAGGAGAAGGGCUAGAGUGUGAUAUAUUUGCCCGCGAGCACAUGAGGAUCACCCAUGUAGCAGGAUAUCCAAGCCGGU | 8.38 | 15.8 |  | 
GCAAUAGCAUGAGGAUAUGCUGGAGUUUAGACAGCAGAAGGCAUGUCAUAAGACAUGAGGAUCACCCAUGUAAUUACAAUAGCA |  |  | 57.8 | 10.4
AAUUUACAGGGAGGAUAUACAUGAGGAUCACCCAUGUAAUCAUAUGAUAUUUUUUUUGUAUGAGUGUAGAAGGCCCAAAUAACA | 9.27 | 11.4 |  | 
AAAAGGCUAGGAUAUACCAGUGGGUGUAAGAACUCAAAUUUACAUGAGGAUCACCCAUGUAGAAGGAGUAAAAU | 20.4 | 30.2 |  | 
AACUAGUCAGGAUAUACGAACAUGUCAAAAAACAUAAAGGGACAUGAGGAUCACCCAUGUAGAAGGGACUAGCA | 177 | 666 |  | 
GCCUCAGAAUUAAUUGUGAGAGGCAGAAGGCUAUAUCUCGUGUUAAACAUGAGGAUCACCCAUGUAGAGGAUAUGCUAUUACAG | 9.3 | 10.6 |  | 
AUUUAGAGAGGAUAUAUAUUGUGAAACAUGAGGAUCACCCAUGUAAUAAUAUGGAUGUAAAUAGAAGGCUCAUUUA | 38.1 | 34.9 |  | 
AUACAAUUUCGAGGAUAUCGGUGAUAAAUAAUACGAGAAGGCGAUGAAAGAUAUAAUCCUAUUUACAUGAGGAUCACCCAUGUU |  |  | 34.8 | 31.1
GUCAGCUCGUCAGGAUAUACGUCACUGCGUCAGCAGUGUGGUAAGAUCACAUGAGGAUCACCCAUGUAGAAGGGACGAGCUGAU | 14.1 | 291 |  | 
UCGCGGGAGCAGAAGGGACAGGCCUAUUGUCGUGAGGUCUGCACUUAACAUGAGGAUCACCCAUGUCAGGAUAUGCCCACGCGA | 4.8 | 4.94 |  | 
CAAUUUAUUGCAGGAUAUACAAUACAAUGAUUAGUAGAAGGGUAUAAUACAUGAGGAUCACCCAUGUCAUGUGUCAUAAUAACC | 36.7 | 27.6 |  | 
UGAUCUUUUGUUAGGAUAUGCUGUUUUUUUUUACAGCAGAAGGGACAUGAGGAUCACCCAUGUCUUGUCAUAAA | 11.3 | 18.6 |  | 
UUUUUGUCAGGAUAUGAUUAGAUCUACUUUUGUAGAUCUAAUCAGAAGGGACAUGAGGAUCACCCAUGUAGUUU | 37.2 | 152 |  | 
AGAGAUGACGAAGGAUAUGGAUACAUGAGGAUCACCCAUGUUUAUAUAGUGAAAUUGAUUGAAUUCCAGAAGGUCGAAUAAAAG | 46.7 | 36.9 |  | 
GGGCGUGAAGGAUAUACAUGAGGAUCACCCAUGUGGGAGGAGAGUGGUGAGGAGGCUGGUAGAAGGUCAGGAUG | 44.8 | 36.8 |  | 
CACGUGUAAGGAUAUGACAAUGGUAUCUUCGGAUACCAUUGUCAGAAGGUACAUGAGGAUCACCCAUGUAACAC | 16.1 | 26.8 |  | 
GGGUACGUUUCGUAGCAGUGUCAUCGAGAAGGCCCUGACAUGAGGAUCACCCAUGUUGUUACAUGGGAGGAUAUCGAUGAUCCC |  |  | 53.6 | 8.36
AGUUAAUAUCGAGGAUAUCCUCUACCACAUGAGGAUCACCCAUGUAUGCAUGGAGAAGGCGAUAUUAACAGCAUGUUACAUGCA |  |  | 157 | 8.62
CGUAGGAUCCAGAAGGCAUGAAACAUGAGGAUCACCCAUGUCAAAUACAUGAGGAUAUGGAUCCUACGAAAAGUGCGAAAGCAC |  |  | 3.95 | 3.84
AGUCGGCGAGGAUAUACAUGAGGAUCACCCAUGUGAGAUAGUGCACGCGUACGUGUACGUAGAAGGCGCUGACA | 12.1 | 23.2 |  | 
GUGAACAUGAGGAUCACCCAUGUAGCUCACUGCCAGUGGCUACAGGAUAUAGCACCUCGAGAGUGCUAGAAGGGUGGCCUAGAA |  |  | 106 | 33.9
GGGUACAUCGGAGGAUAUCAUGUAAAUACAUGAGGAUCACCCAUGUCGAUGGAGACAUCGGAGAUUGAGAAGGCCCAUGUACCG |  |  | 199 | 10.8
AGUCGGAGCAGAGGAUAUUACAUGAGGAUCACCCAUGUAUGAACCAAUAGCUGGAAACAGCAAUGUAAGAAGGCUGCUCCGACA | 37.6 | 426 |  | 
AAUCUUUUUAUGGGAUUAGAAUAUGAGGAUAUCAUUUGUUUAUACAUGAGGAUCACCCAUGUUUCUGAGAAGGCAUAUAUAAUA |  |  | 44.6 | 10.2
CUGAUGUUAGGAUAUCAGGUUGUGCGCGAAGGCGGGCGGCAUGAGAAGGAACAUGAGGAUCACCCAUGUGACGA | 29.4 | 85 |  | 
AAUUAAUUAAUUAAGUACAUGAGGAUCACCCAUGUAAGUGAUCAGGAUAUCAGCUCGAUUAGAGCUGAGAAGGGAUCCAUGUAC |  |  | 531 | 303
